Measured values as given in ChEMBL document CHEMBL4041535, “Rational design, synthesis and in vitro evaluation of novel exo-methylene butyrolactone salicyloylamide as NF-κB inhibitor” (Bioorg Med Chem Lett, 2017).
The source made the active and inactive calls. The rule behind the calls is not given here.

What was measured:
[1] = target: Transcription factor p65 (Mus musculus) (UniProt Q04207); test: Inhibition of kappaB DNA binding to NFkappaB p65 in LPS-stimulated mouse RAW264.7 nuclear extract at 3 to 10 ug/ml after 15 mins by colorimetric method
Sequence of Transcription factor p65 (Mus musculus) (Q04207 whole entry): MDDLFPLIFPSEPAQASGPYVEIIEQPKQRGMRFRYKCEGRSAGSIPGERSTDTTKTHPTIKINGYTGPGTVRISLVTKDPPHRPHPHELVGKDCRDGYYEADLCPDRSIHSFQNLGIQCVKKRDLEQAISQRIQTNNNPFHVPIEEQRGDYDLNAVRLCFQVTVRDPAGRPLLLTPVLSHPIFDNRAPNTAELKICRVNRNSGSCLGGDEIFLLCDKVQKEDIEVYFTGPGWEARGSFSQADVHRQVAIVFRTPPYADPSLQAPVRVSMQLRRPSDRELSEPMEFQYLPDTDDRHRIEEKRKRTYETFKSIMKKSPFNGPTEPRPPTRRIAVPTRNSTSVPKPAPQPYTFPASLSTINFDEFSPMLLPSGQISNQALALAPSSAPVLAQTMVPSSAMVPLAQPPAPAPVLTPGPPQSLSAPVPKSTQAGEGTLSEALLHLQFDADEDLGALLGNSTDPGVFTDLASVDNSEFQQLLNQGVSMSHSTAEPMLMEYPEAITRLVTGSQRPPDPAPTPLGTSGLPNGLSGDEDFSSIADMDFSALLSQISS
Method in brief: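 RAW264.7 cells stimulated with LPS 2 h to accumulate nuclear NF-κB. Nuclear extract prepared; compound added directly to extract. p65-κB DNA binding read with TransAM NF-κB p65 kit. Mean ± SD of 3 independent experiments.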

RAW264.7 = test: Cytotoxicity against mouse RAW264.7 cells assessed as reduction in cell viability up to 1 ug/ml after 24 hrs by MTT assay; format: cell-based; details: raw264.7, 24 h
Method in brief: (§1)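 Cells treated with compound 24 h; viability by MTT. Mean ± SD of 3 determinations.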

[2] = target: Transcription factor p65 (Mus musculus) (UniProt Q04207); test: Inhibition of LPS-induced NFkappaB p65 activation in mouse RAW264.7 cells at 0.3 to 1 ug/ml preincubated for 30 mins followed by LPS addition measured after 2 hrs by kappaB DNA binding based colorimetric method; format: cell-based
Method in brief: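 RAW264.7 cells given compound 30 min before LPS, stimulated 2 h. Nuclear extract prepared. p65 binding measured on κB DNA-coated dish with labeled p65 antibody (TransAM kit). Mean ± SD of 3 independent experiments.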

[3] = target: Transcription factor p65 (Mus musculus) (UniProt Q04207); test: Inhibition of LPS-induced NFkappaB p65-mediated iNOS induction in mouse RAW264.7 cells assessed as reduction in NO production preincubated for 30 mins followed by LPS addition measured after 24 hrs by Griess assay; format: cell-based
Method in brief: (§2)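 RAW264.7 cells given compound 30 min before LPS, then incubated 24 h. Nitrite in medium measured by Griess assay. Mean ± SD of 3 determinations.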

[4] = target: Transcription factor p65 (Mus musculus) (UniProt Q04207); test: Inhibition of LPS-induced NFkappaB p65-mediated iNOS mRNA expression in mouse RAW264.7 cells at 0.1 to 1 ug/ml preincubated for 30 mins followed by LPS addition measured after 24 hrs by qPCR method; format: cell-based
Method in brief: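 RAW264.7 cells incubated with compound plus LPS 24 h; iNOS mRNA detected by semi-quantitative PCR.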

[5] = target: Transcription factor p65 (Mus musculus) (UniProt Q04207); test: Inhibition of LPS-induced NFkappaB p65-mediated IL-6 secretion in mouse RAW264.7 cells at 0.1 to 1 ug/ml preincubated for 30 mins followed by LPS addition measured after 24 hrs by ELISA; format: cell-based
Method in brief: (§3)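 RAW264.7 cells given compound 30 min before LPS, then incubated 24 h. IL-6, IL-1β, TNF-α in medium quantified by ELISA. Mean ± SD of 3 determinations.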

[6] = target: Transcription factor p65 (Mus musculus) (UniProt Q04207); test: Inhibition of LPS-induced NFkappaB p65-mediated IL-1beta secretion in mouse RAW264.7 cells at 0.1 to 1 ug/ml preincubated for 30 mins followed by LPS addition measured after 24 hrs by ELISA; format: cell-based; method in brief: as §3
[7] = target: Transcription factor p65 (Mus musculus) (UniProt Q04207); test: Inhibition of LPS-induced NFkappaB p65-mediated TNF-alpha secretion in mouse RAW264.7 cells at 0.1 to 1 ug/ml preincubated for 30 mins followed by LPS addition measured after 24 hrs by ELISA; format: cell-based; method in brief: as §3
[8] = target: Transcription factor p65 (Homo sapiens) (UniProt Q04206); test: Inhibition of kappaB DNA binding to NFkappaB p65 in human ES2 nuclear extract at 3 to 10 ug/ml after 15 mins by colorimetric method
Sequence of Transcription factor p65 (Homo sapiens) (Q04206 whole entry): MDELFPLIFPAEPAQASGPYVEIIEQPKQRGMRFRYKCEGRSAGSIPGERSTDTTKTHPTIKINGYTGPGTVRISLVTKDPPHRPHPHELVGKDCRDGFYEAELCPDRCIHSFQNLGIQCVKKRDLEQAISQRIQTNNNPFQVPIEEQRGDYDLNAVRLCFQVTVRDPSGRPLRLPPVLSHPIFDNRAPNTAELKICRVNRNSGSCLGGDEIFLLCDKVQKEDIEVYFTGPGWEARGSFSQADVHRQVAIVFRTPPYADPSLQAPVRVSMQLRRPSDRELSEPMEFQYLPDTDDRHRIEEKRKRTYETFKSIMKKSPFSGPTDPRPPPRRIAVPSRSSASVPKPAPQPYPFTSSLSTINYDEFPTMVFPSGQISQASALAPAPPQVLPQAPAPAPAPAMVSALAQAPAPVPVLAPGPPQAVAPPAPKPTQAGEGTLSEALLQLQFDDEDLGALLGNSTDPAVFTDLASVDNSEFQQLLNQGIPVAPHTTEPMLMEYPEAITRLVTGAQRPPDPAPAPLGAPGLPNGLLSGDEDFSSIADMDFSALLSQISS
Method in brief: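 Compound added directly to ES-2 nuclear extract. p65 binding to κB DNA-coated dish detected with labeled p65 antibody. Mean ± SD of 3 independent experiments.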

[9] = Cytotoxicity against human ES2 cells assessed as reduction in cell viability up to 30 ug/ml after 24 hrs by MTT assay; format: cell-based; details: es2, 24 h; method in brief: as §1
[10] = target: Transcription factor p65 (Homo sapiens) (UniProt Q04206); test: Inhibition of constitutively activated NFkappaB p65 in human ES2 cells at 3 to 10 ug/ml after 2 hrs by kappaB DNA binding based colorimetric method; format: cell-based
Method in brief: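 ES-2 cells exposed to compound 2 h. Nuclear extract prepared. p65 binding to κB DNA-coated dish detected with labeled p65 antibody.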

ES2 [11] = test: Antimigratory activity against human ES2 cells at 1 to 10 ug/ml after 24 hrs by radius 96-well migration assay; format: functional, cell-based
Method in brief: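 ES-2 cells treated 24 h; migration read by Radius 96-well cell migration assay. Mean ± SD of 3 determinations.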

ES2 [12] = test: Anti-invasive activity against human ES2 cells at 0.1 to 0.3 ug/ml after 24 hrs by Diff-Quick staining based matrigel chamber assay; format: functional, cell-based
Method in brief: (§4)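 ES-2 ovarian clear cell carcinoma cells exposed to compound 24 h; invasion through Matrigel chamber. Mean ± SD of 4 fields.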

[13] = target: Transcription factor p65 (Homo sapiens) (UniProt Q04206); test: Inhibition of NFkappaB p65 in human ES2 cells assessed as reduction in MMP2 secretion at 3 to 10 ug/ml after 24 hrs by ELISA; format: cell-based
Method in brief: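 ES-2 cells incubated with compound 24 h; secreted MMP-2 in medium by ELISA. Mean ± SD of 3 determinations.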

[14] = target: Transcription factor p65 (Homo sapiens) (UniProt Q04206); test: Inhibition of NFkappaB p65 in human ES2 cells assessed as reduction in MMP2 mRNA expression at 0.1 to 1 ug/ml after 24 hrs by qPCR method; format: cell-based
Method in brief: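 ES-2 cells incubated with compound 24 h; MMP-2 mRNA detected by semi-quantitative PCR.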

[15] = Chemical stability in PBS at 100 ug/ml up to 12 hrs at 37 degC by HPLC analysis; format: physicochemical; details: buffer
Method in brief: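 Compound dissolved in PBS at 100 µg/ml, held at 37 °C for 0, 30 min, 1, 2, 6, 12 h. Extracted into ethyl acetate, dried, then quantified by HPLC. Column: ODS at 40 °C. Mobile phase: acetonitrile/0.1% ammonium acetate (22:78), 0.3 mL/min. UV detection at 254 nm. Mean ± SD of 3 determinations.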

[16] = target: Transcription factor p65 (Mus musculus) (UniProt Q04207); test: Inhibition of LPS-induced NFkappaB p65-mediated iNOS induction in mouse RAW264.7 cells assessed as reduction in NO production at 1 ug/ml using 12 hrs PBS incubated compound preincubated for 30 mins with cells followed by LPS addition measured after 24 hrs by Griess assay; format: cell-based
Method in brief: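 Compound pre-incubated in PBS at 100 µg/ml, then added to RAW264.7 cells to give 1 µg/ml. LPS 10 ng/ml added 30 min later, 24 h. NO by Griess assay. Mean ± SD of 3 determinations.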

[17] = target: Transcription factor p65 (Mus musculus) (UniProt Q04207); test: Inhibition of LPS-induced NFkappaB p65-mediated iNOS induction in mouse RAW264.7 cells assessed as reduction in NO production at 0.3 to 10 ug/ml preincubated for 30 mins followed by LPS addition measured after 24 hrs by Griess assay; format: cell-based; method in brief: as §2
ES2 [18] = test: Anti-invasive activity against human ES2 cells at 1 to 10 ug/ml after 24 hrs by Diff-Quick staining based matrigel chamber assay; format: functional, cell-based; method in brief: as §4

SMILES | inhibition [1] | Activity (RAW264.7) | inhibition [2] | inhibition [3] | inhibition [4] | inhibition [5] | inhibition [6] | inhibition [7] | inhibition [8] | Activity [9] | inhibition [10] | inhibition (ES2 [11]) | inhibition (ES2 [12]) | inhibition [13] | inhibition [14] | Stability [15] | inhibition [16] | inhibition [17] | inhibition (ES2 [18])
C=C1C(=O)OC[C@H]1NC(=O)c1ccccc1O | Active | Non-Toxic | Active | Dose-dependent effect | Active | Active | Active | Active | Active | Non-Toxic | Active | Active | Active | Active | Active | Stable | Active | – | –
O=C(NC1=CC(=O)[C@H]2O[C@H]2[C@H]1O)c1ccccc1O [DEHYDROXYMETHYLEPOXYQUINOMICIN] | Active | – | Active | – | – | – | – | – | – | – | Active | – | – | – | – | Unstable | – | Active | Active
